Experimental data pooled from the literature.
Protocols differ between the studies behind these lines.
HTR2A: 5-hydroxytryptamine receptor 2A (HTR2A, Homo sapiens, UniProt P28223)
HDAC2: Histone deacetylase 2 (HDAC2, Homo sapiens, UniProt Q92769)
PPO3: PPO3 (Agaricus bisporus, UniProt C7FF04)

Compound	target	test	IC50
O=C(c1cc(C2CCNC2)[nH]n1)N1CCC(c2cccc(Cl)c2)C1 (stereo not drawn)	HTR2A	calcium signal, antagonist	19.3 µM
O=C(/C=C/c1cccc(OS(=O)(=O)Oc2ccc(C(F)(F)F)cc2)c1)NO	HDAC2	enzyme activity, inhibitor, fluorescence	0.45 µM
Nc1ccc(-c2cc(-c3ccc(-c4cc(-c5ccc(N)cc5)nc(N)n4)cc3)nc(N)n2)cc1	PPO3	enzyme activity, inhibitor, absorbance	12.4 µM
CCc1c(C)nc(-c2ccc(Cl)s2)nc1Nc1ccc(CC(=O)O)cc1	3',5'-cyclic-AMP phosphodiesterase 4A (PDE4A, Homo sapiens, UniProt P27815)	enzyme activity, inhibitor, FP	~3.7 µM
CC(C)C(N)CCN(C)C(=O)C(=O)Nc1cc2ccccc2cc1Cl (stereo not drawn)	HTR2A	calcium signal, antagonist	15.7 µM
C=CC(=O)N1CCCN(C(=O)c2cc(Sc3cnc(NC(=O)C4CC4)s3)c(C)cc2OC)C[C@H]1C	Tyrosine-protein kinase TXK (TXK, Homo sapiens, UniProt P42681)	enzyme activity, inhibitor	0.261 µM
Nc1ccccc1NC(=O)c1ccc(CNc2ccc(NC3=C(Cl)C(=O)c4cccnc4C3=O)cc2)cc1	HDAC2	enzyme activity, inhibitor	0.415 µM
O=C1CC[C@H](N2Cc3cc(N4CCN(CC5CCN(c6ccc([C@@H]7c8ccc(O)cc8CC[C@@H]7c7ccccc7)cc6)CC5)CC4)ccc3C2=O)C(=O)N1	Kappa-type opioid receptor (OPRK1, Homo sapiens, UniProt P41145)	ligand displacement, radioligand	0.25 µM
Nc1nc(-c2ccccc2)cc(-c2ccc(-c3cc(-c4ccccc4)nc(N)n3)cc2)n1	PPO3	enzyme activity, inhibitor, absorbance	86.7 µM
CCN(Cc1cc(Br)ccc1O)C(=O)C(N)Cc1ccco1 (stereo not drawn)	HTR2A	calcium signal, antagonist	27 µM
Nc1nc(-c2ccc(Br)cc2)cc(-c2ccc(-c3cc(-c4ccc(Br)cc4)nc(N)n3)cc2)n1	PPO3	enzyme activity, inhibitor, absorbance	40.9 µM
O=C(NO)c1cncc(OS(=O)(=O)Oc2ccc(-n3ccnc3)cc2)c1	HDAC2	enzyme activity, inhibitor, fluorescence	1.37 µM
